SMILES strings stand for the structures. Bounds are passed on as bounds.

Holding throughout (type): functional
Experiment [1] relates to Mus musculus. The experiment can be described thus: Hypolipidemic activity (16th day serum cholesterol) at 20 mg/kg in CF1 male mice. Put shortly: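 Male CF1 mice (~25 g), given 20 (mg/kg)/day ip at 11:00 a.m. On day 16, tail-vein blood collected between 8:00 and 9:30 a.m. in alkali-free nonheparinized microcapillaries and centrifuged 3 min. Serum cholesterol (mg %) from duplicate 25-µL nonhemolyzed samples by modified Liebermann-Burchard reaction. Reported as % control.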

The subject of experiment [2] is Mus musculus. The experiment can be described thus: Hypolipidemic activity (9th day serum cholesterol) at 20 mg/kg in CF1 male mice. Put shortly:
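Male CF1 mice (~25 g), dosed intraperitoneally at 20 (mg/kg)/day at 11:00 a.m. Tail-vein blood taken on day 9 between 8:00 and 9:30 a.m. into alkali-free nonheparinized microcapillary tubes, spun 3 min for serum. Cholesterol (mg %) in duplicate 25-µL nonhemolyzed serum samples by modified Liebermann-Burchard reaction. Expressed as % control.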

Experiment [3] deals with Mus musculus. The experiment can be described thus: Hypolipidemic activity (14th day serum triglyceride) at 20 mg/kg in CF1 male mice. Put shortly:
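Separate group of male CF1 mice (~25 g) dosed ip at 20 (mg/kg)/day for 14 days, injections at 11:00 a.m. Bled by tail vein on day 14 into nonheparinized microcapillary tubes, centrifuged 3 min for serum. Triglycerides (mg %) measured on duplicate 50-µL serum samples. Given as % control.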

Regarding `CCCCCN1C(=O)c2ccccc2C1=O`, the results for the Control in the experiment with Mus musculus [1], with Mus musculus [2] and in the experiment with Mus musculus [3] were 58%, 76% and 75%, respectively.

Take `CC(=O)CCN1Cc2ccccc2S1(=O)=O`: the Control in the experiment with Mus musculus [1] was found to be 81%; in the experiment with Mus musculus [2] it was 87%; in the experiment on Mus musculus [3] it was 78%.

In the case of `C=C(CN1C(=O)c2ccccc2S1(=O)=O)C(=O)O`, the Control in the experiment on Mus musculus [1] was 85%; in the experiment with Mus musculus [2], 85%; in the experiment with Mus musculus [3], 101%.

As to `CCCCN1Cc2ccccc2C1=O`, the Control in the experiment on Mus musculus [1] came to 62%; with Mus musculus [2] it was 68%; in the experiment with Mus musculus [3], 80%.

As to `O=C(O)CCCCN1C(=O)c2ccccc2S1(=O)=O`, the Control is on record as 68% with Mus musculus [1], 96% in the experiment with Mus musculus [2] and 44% with Mus musculus [3].

Consider `CC(=O)CN1C(=O)c2ccccc2C1=O`, for which the values for the Control in the experiment on Mus musculus [1], in the experiment with Mus musculus [2] and with Mus musculus [3] were under 67%, 80% and under 48%, respectively.

On to `CC(=O)CN1C(=O)c2ccccc2S1(=O)=O`, for which the Control in the experiment with Mus musculus [1] is 52%; with Mus musculus [2], 95%; in the experiment on Mus musculus [3] it was 66%.

For the compound `CCCCCN1C(=O)c2ccccc2S1(=O)=O`, the Control in the experiment with Mus musculus [1] is on record as 58%; in the experiment on Mus musculus [2], 106%; with Mus musculus [3], 62%.

In the case of `CCCCN1C(=O)c2ccccc2C1=O`, the figures for the Control in the experiment on Mus musculus [1], in the experiment with Mus musculus [2] and in the experiment on Mus musculus [3] were under 54%, under 72% and 82%, respectively.

Turning to `O=C(O)CCCCCN1C(=O)c2ccccc2C1=O`, the Control in the experiment on Mus musculus [1] is reported as 67%; in the experiment on Mus musculus [2], 81%; in the experiment with Mus musculus [3], 51%.

As to `O=C1NCc2ccccc21`, the figures for the Control in the experiment with Mus musculus [1], in the experiment on Mus musculus [2] and with Mus musculus [3] were 87%, 89% and 78%, respectively.

As for `O=C(O)CCN1Cc2ccccc2S1(=O)=O`, the values for the Control in the experiment with Mus musculus [1], in the experiment with Mus musculus [2] and in the experiment with Mus musculus [3] were 59%, 73% and 76%, respectively.

For the compound `O=C(O)CCCCCN1C(=O)c2ccccc2S1(=O)=O`, the Control in the experiment with Mus musculus [1] is 76%; in the experiment with Mus musculus [2] it was 90%; in the experiment on Mus musculus [3] it was 55%.

Regarding `O=C(O)CCN1C(=O)c2ccccc2C1=O`, the results for the Control in the experiment on Mus musculus [1], in the experiment with Mus musculus [2] and with Mus musculus [3] were under 55%, under 74% and under 58%, respectively.

For the compound `CCCCN1C(=O)c2ccccc2S1(=O)=O`, the Control in the experiment with Mus musculus [1] worked out at 56%; in the experiment with Mus musculus [2], 76%; in the experiment with Mus musculus [3] it was 76%.

On to `CCCCN1Cc2ccccc2S1(=O)=O`, for which the Control is given as 68% in the experiment on Mus musculus [1], 71% with Mus musculus [2] and 76% in the experiment on Mus musculus [3].

Consider `O=C(O)CCCCN1C(=O)c2ccccc2C1=O`, for which the Control is reported as 77% with Mus musculus [1], 83% in the experiment with Mus musculus [2] and 54% with Mus musculus [3].

For the compound `CC(=O)CCN1Cc2ccccc2C1=O`, the Control with Mus musculus [1] is under 84%; in the experiment with Mus musculus [2], 88%; in the experiment on Mus musculus [3], under 83%.

For `CC(=O)CCN1C(=O)c2ccccc2S1(=O)=O`, the figures for the Control in the experiment with Mus musculus [1], in the experiment with Mus musculus [2] and in the experiment with Mus musculus [3] were 62%, 60% and 51%, respectively.

On to `CC(=O)CCN1C(=O)c2ccccc2C1=O`, for which the Control in the experiment on Mus musculus [1] is reported as under 63%; in the experiment with Mus musculus [2], under 67%; in the experiment on Mus musculus [3], under 58%.

Regarding `CC(=O)CCCN1C(=O)c2ccccc2C1=O`, the results for the Control in the experiment with Mus musculus [1], with Mus musculus [2] and in the experiment on Mus musculus [3] were under 63%, under 71% and under 59%, respectively.

For the compound `O=S1(=O)NCc2ccccc21`, the Control was 80% in the experiment on Mus musculus [1], 82% with Mus musculus [2] and 86% in the experiment on Mus musculus [3].

`O=C(O)CCCN1C(=O)c2ccccc2C1=O`: the figures for the Control in the experiment with Mus musculus [1], in the experiment on Mus musculus [2] and in the experiment with Mus musculus [3] were 68%, 80% and 59%, respectively.

On to `O=C(O)CCN1C(=O)c2ccccc2S1(=O)=O`, for which the Control in the experiment with Mus musculus [1] turned out to be 47%; in the experiment on Mus musculus [2], 96%; in the experiment on Mus musculus [3], 67%.

For the compound `CC(=O)CCCN1C(=O)c2ccccc2S1(=O)=O`, the Control with Mus musculus [1] came out at 77%; with Mus musculus [2], 73%; in the experiment on Mus musculus [3] it was 77%.

Take `O=C(O)CCN1Cc2ccccc2C1=O`: the Control in the experiment on Mus musculus [1] amounted to 97%; in the experiment with Mus musculus [2], 87%; with Mus musculus [3], 88%.

`CCOC(=O)CCN1C(=O)c2ccccc2S1(=O)=O`: the Control with Mus musculus [1] turned out to be 71%; with Mus musculus [2], 97%; in the experiment on Mus musculus [3] it was 61%.

On to `O=C(O)CCCN1C(=O)c2ccccc2S1(=O)=O`, for which the Control came out at 73% in the experiment on Mus musculus [1], 85% in the experiment on Mus musculus [2] and 48% in the experiment with Mus musculus [3].

Turning to `O=C1NC(=O)c2ccccc21` [PHTHALIMIDE], the Control in the experiment with Mus musculus [1] was 57%; in the experiment with Mus musculus [2], 63%; in the experiment with Mus musculus [3] it was 44%.

`O=C1NS(=O)(=O)c2ccccc21` [SACCHARIN]: the Control in the experiment with Mus musculus [1] amounted to 67%; in the experiment with Mus musculus [2], 68%; in the experiment with Mus musculus [3], 51%.

For the origin of these results see ChEMBL document CHEMBL1122467, “Hypolipidemic activity of phthalimide derivatives. 3. A comparison of phthalimide and 1,2-benzisothiazolin-3-one 1,1-dioxide derivatives to phthalimidine and 1,2-benzisothiazoline 1,1-dioxide congeners” (1983).
